Published values collected from several papers.
Compare with care: the assays were run in different laboratories.
Target: Calcium/calmodulin-dependent protein kinase type II subunit delta (CAMK2D, Homo sapiens, UniProt Q13557)

Cc1cnn2ncc(-c3ccnc(N(C)C)n3)c2c1
remaining binding (binding; 1 µM): 78%

COc1cnc(Nc2cccc(S(N)(=O)=O)c2)nc1N1CCN(c2ccccc2)C(=O)C1
remaining binding (binding; competition with immobilised ligand; 1 µM): 100%

CCS(=O)(=O)c1cc2cc(C[C@](O)(CC(C)(C)c3ccc(F)cc3C(N)=O)C(F)(F)F)[nH]c2cn1
remaining binding (cell-free assay; competition with immobilised ligand; 1 µM): 100%

c1cnn2ncc(-c3ccnc(N4CCC45COC5)n3)c2c1
remaining binding (binding; 1 µM): 83%

O=C(c1ccc(Nc2ncc(Cl)c(-c3ccc(Cl)s3)n2)cc1)N1CCC(N2CCCC2)CC1
remaining binding (binding; competition with immobilised ligand; 1 µM): 75%

O=C(Nc1c[nH]nc1C(=O)NC1CCNCC1)c1cc(F)cc(F)c1
remaining binding (binding; competition with immobilised ligand; 1 µM): 100%

CNC(=O)c1ccc(Nc2ncc(C(F)(F)F)c(NCc3nccnc3N(C)S(C)(=O)=O)n2)cc1
remaining binding (cell-free assay; competition with immobilised ligand; 0.1 µM): 83%

CCN1CCN(Cc2ccc(C(=O)Nc3ccc(C)c(Oc4ccc5c(c4)CC(=O)N5)c3)cc2C(F)(F)F)CC1
remaining binding (binding; competition with immobilised ligand; 1 µM): 100%

Nc1ncc2c(n1)-c1c([nH]c3ccc(C#CC4CC4)cc13)CCCC2
remaining binding (binding; competition with immobilised ligand; 1 µM): 95%

Cc1c(C(=O)O)cc(-c2ccc(C3CCNCC3)cc2)c2ccc(-c3ccc(C(F)(F)F)cc3)cc12
remaining binding (cell-free assay; competition with immobilised ligand; 1 µM): 100%

COc1cnc(Nc2cccc(S(N)(=O)=O)c2)nc1N1CCN(c2ccccc2)CC1
remaining binding (binding; competition with immobilised ligand; 1 µM): 92%

C[C@H]1CCN(c2nccc(-c3cnn4ncccc34)n2)C1
remaining binding (binding; 1 µM): 94%

CS(=O)(=O)c1cc(C2(NC(=O)c3cncc4c3cnn4-c3ccc(F)cc3)CC2)ccn1
remaining binding (cell-free assay; competition with immobilised ligand; 1 µM): 76%

COc1ccnn2ncc(-c3ccnc(N(C)C)n3)c12
remaining binding (binding; 1 µM): 81%

COc1ncc2cc3ccccc3nc2c1C#N
remaining binding (cell-free assay; competition with immobilised ligand; 5 µM): 98%

CN(C)c1nccc(-c2cnn3ncccc23)n1
remaining binding (binding; 1 µM): 100%

C[C@H](c1cccc(C#N)c1)n1cc(Cl)cc(C(N)=O)c1=N
remaining binding (cell-free assay; competition with immobilised ligand; 1 µM): 100%

O=C(NCCCN1CCOCC1)c1ccc(Nc2ncc(Cl)c(-c3ccc(Cl)s3)n2)cc1
remaining binding (binding; competition with immobilised ligand; 1 µM): 83%

COc1ccc2cc(OCC3(C(=O)O)CN(C(=O)c4ccc(F)cc4)C3)ccc2c1
remaining binding (cell-free assay; competition with immobilised ligand; 1 µM): 100%

Cc1cnc(Nc2ccc(C(=O)N3CCC(N4CCCC4)CC3)cc2)nc1-c1cc2ccccc2s1
remaining binding (binding; competition with immobilised ligand; 1 µM): 73%

CN(c1ccnc(CNc2nc(Nc3ccc4c(c3)CC(=O)N4)ncc2C(F)(F)F)n1)S(C)(=O)=O
remaining binding (cell-free assay; competition with immobilised ligand; 1 µM): 100%

N[C@@H]1CCN(c2nccc(-c3cnn4ncccc34)n2)C1
remaining binding (binding; 1 µM): 100%
